Calls of active or inactive are those of the source. The calls are words filed in the database; no cut-off is given here.
How the values were obtained:
[1] = system: L1210; assay: Inhibition of [3H]thymidine uptake in L1210 cells at 1 uM; assay type: functional; conditions: Mus musculus
Method in brief: (§1)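 ³H-thymidine uptake into L1210 leukaemia cells measured by a modified rapid-mixing technique with inhibitor-stop. Values are mean ± SD of three or more separate determinations. IC50 is interpolated from concentration–inhibition curves.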

[2] = system: L1210; assay: Inhibition of [3H]-thymidine uptake in L1210 cells in the presence of 5 mg/mL human AGP at 10 uM; assay type: functional, Mus musculus
Method in brief: (§2)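 Rapid-mixing, inhibitor-stop ³H-thymidine uptake into L1210 leukaemia cells run with 5 mg/mL human AGP present. Values are mean ± SD of three or more separate determinations. Significance of the difference from inhibition without AGP is taken at p ≤ 0.05.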

[3] = system: L1210; assay: Inhibition of [3H]thymidine uptake in L1210 cells at 10 uM; assay type: functional; conditions: Mus musculus; method in brief: as §1
[4] = system: L1210; assay: Inhibition of [3H]thymidine uptake in L1210 cells; assay type: functional, cell-based; conditions: Mus musculus; method in brief: as §1
[5] = system: L1210; assay: Tested for the reduction in inhibition of [3H]thymidine uptake in L1210 cells in the presence of 5 mg/mL human AGP; assay type: functional, Mus musculus; method in brief: as §2
[6] = system: L1210; assay: Inhibition of [3H]thymidine uptake in L1210 cells in the presence of 5 mg/mL human AGP at 1 uM; assay type: functional, Mus musculus; method in brief: as §2
[7] = system: L1210; assay: Compound was tested for the inhibition of [3H]thymidine uptake in L1210 cells at 100 uM; assay type: functional; conditions: Mus musculus; method in brief: as §1
[8] = system: L1210; assay: Compound was tested for the inhibition of [3H]thymidine uptake in L1210 cells at 0.1 uM; assay type: functional; conditions: Mus musculus; method in brief: as §1
[9] = system: L1210; assay: Compound was tested for the inhibition of [3H]thymidine uptake in L1210 cells at 3 uM; assay type: functional; conditions: Mus musculus; method in brief: as §1
[10] = system: L1210; assay: Tested for the reduction in inhibition of [3H]-thymidine uptake in L1210 cells in the presence of 5 mg/mL human AGP; NS, no significant reduction in inhibition by AGP; assay type: functional, cell-based; conditions: Mus musculus; method in brief: as §2
[11] = system: L1210; assay: Compound was tested (100 uM) for the inhibition of [3H]thymidine uptake in L1210 cells in the presence of 5 mg/mL human AGP; assay type: functional, Mus musculus; method in brief: as §2

OCCN(CCO)c1nc(NCc2ccccc2)c2nc(N(CCO)CCO)nc(NCc3ccccc3)c2n1
inhibition at 1 µM [1]: 51%
Inhibition [2]: 75%
inhibition at 10 µM [3]: 91%
IC50 [4]: 600 nM
Reduction [5]: 44%
Inhibition [6]: 21%

Clc1nc(Cl)c2nc(Cl)nc(Cl)c2n1
inhibition [7]: inactive

OCC(O)COc1nc(N2CCCCC2)c2nc(OC[C@H](O)CO)nc(N3CCCCC3)c2n1 (some centres undefined)
inhibition at 100 µM [7]: 87%
inhibition at 10 µM [3]: 32%

Clc1nc(NCc2ccccc2)c2nc(Cl)nc(NCc3ccccc3)c2n1
inhibition [7]: inactive

C[C@H](O)COc1nc(N(C)Cc2ccccc2)c2nc(OC[C@@H](C)O)nc(N(C)Cc3ccccc3)c2n1
inhibition at 1 µM [1]: 55%
Reduction [5]: 84%
Inhibition [6]: 9%

COc1ccc(CN(C)c2nc(OCCO)nc3c(N(C)Cc4ccc(OC)cc4)nc(OCCO)nc23)cc1
inhibition at 1 µM [1]: 74%
inhibition at 0.1 µM [8]: 27%
IC50 [4]: 430 nM
Reduction [5]: 77%
Inhibition [6]: 17%

COc1ccc(CN(C)c2nc(NCC(C)O)nc3c(N(C)Cc4ccc(OC)c(OC)c4)nc(NCC(C)O)nc23)cc1OC (centres undefined)
inhibition at 1 µM [1]: 73%
Reduction [5]: 22%
Inhibition [6]: 57%

OCCN(CCO)c1nc(NCc2ccc3c(c2)OCO3)c2nc(N(CCO)CCO)nc(NCc3ccc4c(c3)OCO4)c2n1
inhibition at 1 µM [1]: 73%
Reduction [5]: 36%
Inhibition [6]: 47%

CC1(C)OC[C@@H](COc2nc(N3CCCCC3)c3nc(OC[C@@H]4COC(C)(C)O4)nc(N4CCCCC4)c3n2)O1
inhibition at 3 µM [9]: 76%
inhibition at 10 µM [3]: 100%

COc1ccc(CNc2nc(N(CCO)CCO)nc3c(NCc4ccc(OC)c(OC)c4)nc(N(CCO)CCO)nc23)cc1OC
inhibition at 1 µM [1]: 73%
inhibition at 10 µM [3]: 98%
IC50 [4]: 270 nM
Reduction [5]: 25%
Inhibition [6]: 53%

OCC(O)COc1nc(N2CCCCC2)c2nc(OC[C@@H](O)CO)nc(N3CCCCC3)c2n1 (some centres undefined)
inhibition at 100 µM [7]: 91%
Inhibition [2]: 29%
inhibition at 10 µM [3]: 37%
IC50 [4]: 8800 nM
Reduction [5]: 22%

c1nc(N2CCCCC2)c2ncnc(N3CCCCC3)c2n1
inhibition [7]: inactive

OCC(O)CNc1nc(N2CCCCC2)c2nc(NCC(O)CO)nc(N3CCCCC3)c2n1 (centres undefined)
inhibition at 1 µM [1]: 18%
Inhibition [2]: 20%
inhibition at 10 µM [3]: 55%
IC50 [4]: 3700 nM
Reduction [5]: 64%

CC1(C)OC[C@H](COc2nc(N3CCCCC3)c3nc(OC[C@H]4COC(C)(C)O4)nc(N4CCCCC4)c3n2)O1
inhibition at 1 µM [1]: 47%
Inhibition [2]: 62%
inhibition at 10 µM [3]: 87%
IC50 [4]: 1100 nM
Reduction [5]: 29%

CC(O)CNc1nc(NCc2ccc3c(c2)OCO3)c2nc(NCC(C)O)nc(NCc3ccc4c(c3)OCO4)c2n1 (centres undefined)
inhibition at 1 µM [1]: 69%
inhibition at 10 µM [3]: 90%
Reduction [10]: No significant reduction in inhibition
IC50 [4]: 260 nM
Inhibition [6]: 64%

COc1ccc(CN(C)c2nc(NCC(C)O)nc3c(N(C)Cc4ccc(OC)cc4)nc(NCC(C)O)nc23)cc1 (centres undefined)
inhibition at 1 µM [1]: 39%
Reduction [5]: 86%
Inhibition [6]: 5%

COc1ccc(CNc2nc(NCCO)nc3c(NCc4ccc(OC)cc4)nc(NCCO)nc23)cc1
inhibition at 1 µM [1]: 56%
inhibition at 0.1 µM [8]: 10%
IC50 [4]: 930 nM
Reduction [5]: 40%
Inhibition [6]: 35%

COc1ccc(CNc2nc(N(CCO)CCO)nc3c(NCc4ccc(OC)cc4)nc(N(CCO)CCO)nc23)cc1
inhibition at 1 µM [1]: 65%
inhibition at 10 µM [3]: 96%
IC50 [4]: 250 nM
Reduction [5]: 29%

COc1ccc(CN(C)c2nc(OCCCO)nc3c(N(C)Cc4ccc(OC)cc4)nc(OCCCO)nc23)cc1
inhibition at 1 µM [1]: 78%
inhibition at 0.1 µM [8]: 38%
IC50 [4]: 220 nM
Reduction [5]: 59%
Inhibition [6]: 32%

COc1ccc(CNc2nc(OCCO)nc3c(NCc4ccc(OC)c(OC)c4)nc(OCCO)nc23)cc1OC
inhibition at 1 µM [1]: 56%
Reduction [5]: 46%
Inhibition [6]: 30%

COCC(C)Oc1nc(N2CCCCC2)c2nc(OC(C)COC)nc(N3CCCCC3)c2n1 (centres undefined)
inhibition at 100 µM [7]: 96%
inhibition at 10 µM [3]: 62%

COc1ccc(CNc2nc(OCCO)nc3c(NCc4ccc(OC)cc4)nc(OCCO)nc23)cc1
inhibition at 1 µM [1]: 40%
inhibition at 10 µM [3]: 88%
Reduction [10]: No significant reduction in inhibition
IC50 [4]: 670 nM

CCCOc1nc(N2CCCCC2)c2nc(OCCC)nc(N3CCCCC3)c2n1
inhibition at 100 µM [7]: 60%
inhibition at 10 µM [3]: 37%
IC50 [4]: 52000 nM

COc1ccc(CNc2nc(NCC(C)O)nc3c(NCc4ccc(OC)c(OC)c4)nc(NCC(C)O)nc23)cc1OC (centres undefined)
inhibition at 1 µM [1]: 83%
inhibition at 0.1 µM [8]: 38%
IC50 [4]: 400 nM
Reduction [5]: 12%
Inhibition [6]: 73%

COc1ccc(CNc2nc(NCC(C)O)nc3c(NCc4ccc(OC)cc4)nc(NCC(C)O)nc23)cc1 (centres undefined)
inhibition at 1 µM [1]: 58%
inhibition at 0.1 µM [8]: 21%
IC50 [4]: 700 nM
Reduction [5]: 45%
Inhibition [6]: 32%

COc1ccc(CNc2nc(NCCO)nc3c(NCc4ccc(OC)c(OC)c4)nc(NCCO)nc23)cc1OC
inhibition at 1 µM [1]: 62%
inhibition at 0.1 µM [8]: 29%
IC50 [4]: 500 nM
Reduction [5]: 23%
Inhibition [6]: 44%

C[C@H](O)COc1nc(N2CCCCC2)c2nc(OC[C@@H](C)O)nc(N3CCCCC3)c2n1
inhibition at 1 µM [1]: 47%
inhibition at 10 µM [3]: 92%
IC50 [4]: 900 nM
Reduction [5]: 55%
Inhibition [6]: 20%

COCC(COc1nc(N2CCCCC2)c2nc(OCC(COC)OC)nc(N3CCCCC3)c2n1)OC (centres undefined)
inhibition at 1 µM [1]: 38%
Inhibition [2]: 56%
inhibition at 10 µM [3]: 87%
IC50 [4]: 1880 nM
Reduction [5]: 36%

OCC(O)COc1nc(N2CCCCC2)c2nc(OCC(O)CO)nc(N3CCCCC3)c2n1 (centres undefined)
inhibition at 100 µM [7]: 83%
Inhibition [2]: 34%
inhibition at 10 µM [3]: 32%
Reduction [10]: No significant reduction in inhibition
Inhibition [11]: 80%

CC(O)CNc1nc(N(C)Cc2ccccc2)c2nc(NCC(C)O)nc(N(C)Cc3ccccc3)c2n1 (centres undefined)
inhibition at 1 µM [1]: 56%
inhibition at 0.1 µM [8]: 24%
IC50 [4]: 700 nM
Reduction [5]: 77%
Inhibition [6]: 12%

COc1ccc(CN(C)c2nc(N(CCO)CCO)nc3c(N(C)Cc4ccc(OC)cc4)nc(N(CCO)CCO)nc23)cc1
inhibition at 1 µM [1]: 71%
inhibition at 0.1 µM [8]: 27%
IC50 [4]: 840 nM
Reduction [5]: 46%
Inhibition [6]: 40%

COc1ccc(CNc2nc(OCCCO)nc3c(NCc4ccc(OC)c(OC)c4)nc(OCCCO)nc23)cc1OC
inhibition at 1 µM [1]: 71%
Reduction [5]: 34%
Inhibition [6]: 47%

CN(Cc1ccccc1)c1nc(OCCO)nc2c(N(C)Cc3ccccc3)nc(OCCO)nc12
inhibition at 1 µM [1]: 49%
inhibition at 10 µM [3]: 87%
IC50 [4]: 800 nM
Reduction [5]: 55%
Inhibition [6]: 22%
